Measurements reported in ChEMBL document CHEMBL1157701, “Inhibition of IkB kinase and NF-kappaB by a novel synthetic compound SK 2009” (Bioorg Med Chem, 2010).
Active and inactive are the calls of the source. The rule behind the calls is not given here.

Experiments:
[1] = Cytotoxicity against human KBM5 cells assessed as cell viability at 100 uM by trypan blue assay; format: cell-based; conditions: read-out: Activity
KBM5 [2] = assay: Inhibition of TNF-alpha-induced NF-kappaB activation in human KBM5 cells at 100 uM treated for 12 hrs before TNFalpha challenge measured after 30 mins by EMSA relative to control; format: cell-based
Outline: (§1)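 KBM-5 cells (1×10^6/mL) preincubated with compound for 12 h, then stimulated with 0.1 nM TNFα for 30 min. Nuclear extracts (15 μg protein) incubated with 16 fmol 32P-end-labeled 45-mer HIV LTR NF-κB oligonucleotide for 30 min at 37°C and resolved by EMSA. DMSO stock diluted in culture medium.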

KBM5 [3] = assay: Cytotoxicity against human KBM5 cells at 10 uM after 72 hrs by MTT assay; format: functional, cell-based
Outline: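 MTT viability: KBM-5 cells (5000 per well) in triplicate with or without compound for 72 h at 37 °C. MTT (5 mg/ml in PBS) added for 2 h at 37 °C. Extraction buffer (20% SDS, 50% dimethylformamide) added overnight at 37 °C, then OD read at 570 nm.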

KBM5 [4] = assay: Inhibition of TNF-alpha-induced NF-kappaB activation in human KBM5 cells at 100 uM treated for 12 hrs before TNFalpha challenge measured after 30 mins by EMSA; format: cell-based; outline: as §1
KBM5 [5] = assay: Inhibition of NF-kappaB activation in human KBM5 cells at 100 uM treated for 12 hrs before TNFalpha challenge measured after 12 hrs by EMSA relative to control; format: cell-based
Outline: (§2)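 Time course: KBM-5 cells (1×10^6/mL) exposed to 100 μM compound for varying times before 0.1 nM TNF for 30 min. Nuclear extracts (15 μg protein) were probed by EMSA with 16 fmol 32P-labeled HIV LTR κB 45-mer for 30 min at 37°C.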

[6] = Inhibition of VEGF protein expression in TNF-alpha-stimulated human KBM5 cells at 100 uM after 6 to 24 hrs by Western blot analysis; format: functional, cell-based
Outline: (§3)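 Western blot: KBM-5 lysates (30 μg protein) separated by SDS-PAGE and probed with anti-cyclin D1, Bcl-2 or VEGF (1:1000). HRP secondary (1:3000) applied for 2 h, detection by ECL, bands quantified by densitometry.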

KBM5 [7] = assay: Inhibition of NF-kappaB activation in human KBM5 cells at 100 uM treated for 12 hrs before TNFalpha challenge measured after 4 hrs by EMSA relative to control; format: cell-based
KBM5 [8] = assay: Inhibition of NF-kappaB activation in human KBM5 cells at 5 to 100 uM treated for 12 hrs in absence of TNFalpha by EMSA
[9] = Inhibition of cyclin D1 protein expression in TNF-alpha-stimulated human KBM5 cells at 100 uM after 6 to 24 hrs by Western blot analysis; format: functional, cell-based; outline: as §3
[10] = molecular target: Transcription factor p65 (Homo sapiens) (UniProt Q04206); assay: Inhibition of nuclear DNA binding to NF-kappaB p65 subunit in TNF-alpha-stimulated human KBM5 cells at 10 uM after 30 mins by EMSA relative to control; format: cell-based
Outline: (§4)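 Direct DNA-binding test: nuclear extracts from untreated KBM-5 cells or cells given 0.1 nM TNF for 30 min were incubated for 30 min with compound at various concentrations. Binding to a 32P-labeled HIV LTR κB oligonucleotide was then assessed by EMSA.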

KBM5 [11] = assay: Inhibition of TNF-alpha-induced IKK activation in human KBM5 cells at 100 uM treated for 12 hrs before TNFalpha challenge by immunoprecipitation assay; format: cell-based; conditions: TDE = time-dependent effect
Outline: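 KBM-5 cells (5×10^6/mL) preincubated with 100 μM compound for 12 h, then given 1 nM TNF for the indicated times. IKK immunoprecipitated from whole-cell lysates with anti-IKK-α and assayed at 30°C for 30 min: 50 mM HEPES pH 7.4, 20 mM MgCl2, 2 mM DTT, [32P]ATP, unlabeled ATP, 2 μg GST-IκBα(1-54). Phosphorylated substrate shown by SDS-PAGE/phosphorimaging; total IKK-α/β by immunoblot.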

KBM5 [12] = assay: Inhibition of NF-kappaB activation in human KBM5 cells at 100 uM treated for 12 hrs before TNFalpha challenge measured after 8 hrs by EMSA relative to control; format: cell-based; outline: as §2
[13] = molecular target: Transcription factor p65 (Homo sapiens) (UniProt Q04206); assay: Inhibition of nuclear DNA binding to NF-kappaB p65 subunit in TNF-alpha-stimulated human KBM5 cells at 25 uM after 30 mins by EMSA relative to control; format: cell-based; outline: as §4
[14] = molecular target: Transcription factor p65 (Homo sapiens) (UniProt Q04206); assay: Inhibition of nuclear DNA binding to NF-kappaB p65 subunit in TNF-alpha-stimulated human KBM5 cells at 50 uM after 30 mins by EMSA relative to control; format: cell-based; outline: as §4
KBM5 [15] = assay: Inhibition of TNF-alpha-induced NF-kappaB activation in human KBM5 cells treated for 12 hrs before TNFalpha challenge measured after 30 mins by EMSA; format: cell-based; outline: as §1
KBM5 [16] = assay: Inhibition of NF-kappaB activation in human KBM5 cells at 100 uM treated for 12 hrs before TNFalpha challenge measured after 6 hrs by EMSA relative to control; format: cell-based; outline: as §2
KBM5 [17] = assay: Inhibition of Bcl-2 protein expression in TNF-alpha-stimulated human KBM5 cells at 100 uM after 6 to 24 hrs by Western blot analysis; format: functional, cell-based; outline: as §3
KBM5 [18] = assay: Intrinsic activity at IKK in TNF-alpha-stimulated human KBM5 cells at 10 to 100 uM added directly to IKK immune complexes in vitro by immunoprecipitation assay
[19] = molecular target: Transcription factor p65 (Homo sapiens) (UniProt Q04206); assay: Inhibition of nuclear DNA binding to NF-kappaB p65 subunit in TNF-alpha-stimulated human KBM5 cells at 100 uM after 30 mins by EMSA relative to control; format: cell-based; outline: as §4
KBM5 [20] = assay: Inhibition of NF-kappaB activation in human KBM5 cells at 100 uM treated for 12 hrs before TNFalpha challenge by EMSA; format: cell-based; conditions: TDE = time-dependent effect; outline: as §1

Transcription factor p65 (Homo sapiens), sequence (Q04206 whole entry): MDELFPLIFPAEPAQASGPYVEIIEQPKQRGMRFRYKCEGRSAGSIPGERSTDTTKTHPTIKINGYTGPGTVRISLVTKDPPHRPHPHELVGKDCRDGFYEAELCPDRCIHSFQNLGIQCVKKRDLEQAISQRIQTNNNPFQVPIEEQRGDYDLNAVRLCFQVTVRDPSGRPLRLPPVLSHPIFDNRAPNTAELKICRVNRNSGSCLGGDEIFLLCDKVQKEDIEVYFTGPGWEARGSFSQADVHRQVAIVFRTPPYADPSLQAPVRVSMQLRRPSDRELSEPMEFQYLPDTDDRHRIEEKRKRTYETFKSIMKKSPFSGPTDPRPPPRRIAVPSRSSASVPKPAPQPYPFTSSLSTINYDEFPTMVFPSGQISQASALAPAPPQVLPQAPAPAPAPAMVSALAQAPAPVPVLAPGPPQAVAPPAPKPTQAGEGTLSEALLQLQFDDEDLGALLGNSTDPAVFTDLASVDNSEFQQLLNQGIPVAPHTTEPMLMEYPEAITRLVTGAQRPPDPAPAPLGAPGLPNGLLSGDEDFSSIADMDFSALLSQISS

Compound	viability at 100 µM [1] [%]	fold change (FC) (KBM5 [2])	Activity (KBM5 [3])	inhibition (KBM5 [4]) [%]	further results
CCCCCCCCCC(=O)N1C(=O)OC[C@@H]1Cc1ccccc1	97	2.4	Active	–	–
CCCCCCCC[C@H](CO)[C@H](O)CCOCc1ccccc1	97	1.1	Active	–	–
CCCCCCCC[C@H](C(=O)N1C(=O)OC[C@@H]1Cc1ccccc1)[C@H](O)CCOCc1ccccc1	98	1.3	Active	–	–
CCCCCCCC[C@@H]1COC(C)(C)O[C@@H]1CCOCc1ccccc1	97	1.4	Active	–	–
CCCCCCCCCCCCCC[C@H]1COC(=O)C[C@H]1O	95	3.6	Active	30	–
CCCCCCC[C@H](CO)[C@H](O)CCOCc1ccccc1	98	4.5	Active	100	fold change (FC) (KBM5 [5]): 1; inhibition [6]: Active; fold change (FC) (KBM5 [7]): 4.2; inhibition (KBM5 [8]): inactive; inhibition [9]: Active; fold change (FC) [10]: 3.8; inhibition (KBM5 [11]): tde; fold change (FC) (KBM5 [12]): 2.5; fold change (FC) [13]: 3.9; fold change (FC) [14]: 3.8; inhibition (KBM5 [15]): Dose-dependent effect; fold change (FC) (KBM5 [16]): 3.1; inhibition (KBM5 [17]): Active; Activity (KBM5 [18]): inactive; fold change (FC) [19]: 3.9; inhibition (KBM5 [20]): tde
